# Source: ChEMBL document CHEMBL1145978, “New N-n-propyl-substituted 3-aryl- and 3-cyclohexylpiperidines as partial agonists at the D4 dopamine receptor” (J Med Chem, 2003)
# Target: T1, D(2) dopamine receptor (Bos taurus, UniProt P20288)
# Experiment: Affinity for Dopamine receptor D2 using [3H]YM-09151-2 was carried out on bovine retinal membrane preparations (high-affinity)
# Set-up: species or system Retina
# How it was run: (§1)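 Retinal membranes were prepared in Tris/EDTA/Ca/Mg/K/NaCl saline, pH 7.4, at about 4 mg wet tissue/mL. They were incubated with 0.1 nM [3H]-YM-09-151-2 at 30 °C for 60 min, in duplicate, with 2 mM DA defining nonspecific binding, followed by rapid filtration. Displacement curves were fitted to a two-site model, giving high- and low-affinity Ki from IC50 using Kd 0.4 nM.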
# T1 sequence (P20288 whole entry): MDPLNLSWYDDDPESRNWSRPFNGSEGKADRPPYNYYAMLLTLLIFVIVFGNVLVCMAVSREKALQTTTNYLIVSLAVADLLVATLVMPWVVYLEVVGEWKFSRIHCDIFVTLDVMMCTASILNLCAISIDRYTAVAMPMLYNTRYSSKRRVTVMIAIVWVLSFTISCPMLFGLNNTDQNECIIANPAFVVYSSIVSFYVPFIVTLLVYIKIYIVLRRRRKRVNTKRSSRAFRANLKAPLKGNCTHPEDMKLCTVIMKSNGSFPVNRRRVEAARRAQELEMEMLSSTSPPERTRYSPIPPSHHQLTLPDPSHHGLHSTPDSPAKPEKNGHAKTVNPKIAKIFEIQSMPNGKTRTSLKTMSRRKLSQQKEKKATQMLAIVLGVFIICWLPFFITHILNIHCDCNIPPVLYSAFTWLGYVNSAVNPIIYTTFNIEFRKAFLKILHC
row,Structure (SMILES),Ki [µM]
1,CCCN1CCCC(C2CCCCC2C)C1 (centres undefined),0.026
2,CCCN1CCCC(C2CCCCC2)C1 (centres undefined),0.004
3,CCCN1CCCC(c2ccc(C)cc2)C1 (centres undefined),0.044
4,CCCN1CCCC(c2cccc(C)c2)C1 (centres undefined),0.042
5,CCCN1CCCC(c2ccccc2)C1 (centres undefined),0.039
6,CCCN1CCCC(C2CCC(C)CC2)C1 (centres undefined),0.004
7,CCCN1CCCC(C2CCCC(C)C2)C1 (centres undefined),0.005
8,CCCN1CCCC(c2ccccc2C)C1 (centres undefined),0.449
9,CCCN1CCCC(c2ccc(C)c(C)c2)C1 (centres undefined),0.027
10,"Cc1cccc(C(=O)NCN2CCN(c3ccccc3C#N)CC2)c1 [PD-168,077]",0.025

# Target: T1, D(2) dopamine receptor
# Experiment: Affinity for Dopamine receptor D2 using [3H]-YM-09151-2 was carried out on bovine striatal membrane preparations
# Set-up: species or system Striatum
# How it was run: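 Competition binding on bovine striatal membranes: homogenised in Tris 50, EDTA 1, CaCl2 1.5, MgCl2 4, KCl 5, NaCl 120 mM, pH 7.4; centrifuged 48 000 g, 20 min, 4 °C, washed, used at ~1.25 mg wet tissue/mL. 0.1 nM [3H]-YM-09-151-2 (Kd 0.4 nM), 60 min at 30 °C, duplicates; nonspecific with 2 mM DA; vacuum filtration; Ki from IC50.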
row,Structure (SMILES),Ki [µM]
1,CCCN1CCCC(C2CCCCC2C)C1 (centres undefined),0.42
2,CCCN1CCCC(c2ccc(C)cc2)C1 (centres undefined),13.8
3,CCCN1CCCC(c2ccccc2)C1 (centres undefined),10.8
4,CCCN1CCCC(C2CCC(C)CC2)C1 (centres undefined),20
5,CCCN1CCCC(c2ccccc2C)C1 (centres undefined),1.51
6,CCCN1CCCC(c2ccc(C)c(C)c2)C1 (centres undefined),8.1

# The next lines start with the values.
row,Ki [µM],Structure (SMILES)
1,14.4,CCCN1CCCC(C2CCCCC2)C1 (centres undefined)
2,10,CCCN1CCCC(C2CCCC(C)C2)C1 (centres undefined)
3,18.3,"Cc1cccc(C(=O)NCN2CCN(c3ccccc3C#N)CC2)c1 [PD-168,077]"

# Target: D(1A) dopamine receptor (Bos taurus, UniProt Q95136)
# Experiment: Affinity for Dopamine receptor D1 using [3H]SCH-23390 was carried out on bovine retinal membrane preparations
# Set-up: species or system Retina
# How it was run: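 Bovine retinal membranes were homogenized in Tris 50 mM, EDTA 1, CaCl2 1.5, MgCl2 4, KCl 5, NaCl 120 mM, pH 7.4, and used at about 4 mg wet tissue/mL. They were incubated with 0.5 nM [3H]-SCH23390 for 20 min at 30 °C, in duplicate. Nonspecific binding was set with 2 mM DA, and bound ligand was separated by vacuum filtration. Ki was derived from IC50 using Kd 2 nM.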
# Chain of D(1A) dopamine receptor (Q95136 whole entry): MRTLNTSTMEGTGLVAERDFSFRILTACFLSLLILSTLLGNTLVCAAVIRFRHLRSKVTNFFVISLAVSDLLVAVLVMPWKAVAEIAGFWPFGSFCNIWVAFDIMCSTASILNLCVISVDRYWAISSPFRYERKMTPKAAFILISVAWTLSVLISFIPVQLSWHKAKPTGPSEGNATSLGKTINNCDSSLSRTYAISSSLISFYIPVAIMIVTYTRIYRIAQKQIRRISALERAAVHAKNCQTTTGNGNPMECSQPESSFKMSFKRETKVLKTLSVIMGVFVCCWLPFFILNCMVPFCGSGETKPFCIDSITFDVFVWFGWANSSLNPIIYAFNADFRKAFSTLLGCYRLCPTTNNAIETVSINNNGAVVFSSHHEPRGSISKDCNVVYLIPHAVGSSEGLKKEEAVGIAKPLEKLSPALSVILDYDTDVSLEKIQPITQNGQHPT
row,Structure (SMILES),Ki [µM]
1,CCCN1CCCC(C2CCCCC2C)C1 (centres undefined),> 10
2,CCCN1CCCC(C2CCCCC2)C1 (centres undefined),> 10
3,CCCN1CCCC(c2ccc(C)cc2)C1 (centres undefined),> 10
4,CCCN1CCCC(c2cccc(C)c2)C1 (centres undefined),> 10
5,CCCN1CCCC(c2ccccc2)C1 (centres undefined),> 10
6,CCCN1CCCC(C2CCC(C)CC2)C1 (centres undefined),> 10
7,CCCN1CCCC(C2CCCC(C)C2)C1 (centres undefined),> 10
8,CCCN1CCCC(c2ccccc2C)C1 (centres undefined),> 10
9,CCCN1CCCC(c2ccc(C)c(C)c2)C1 (centres undefined),> 10
10,"Cc1cccc(C(=O)NCN2CCN(c3ccccc3C#N)CC2)c1 [PD-168,077]",> 10

# Target: T1, D(2) dopamine receptor
# Experiment: Affinity for Dopamine receptor D2 using [3H]YM-09151-2 was carried out on bovine retinal membrane preparations (low-affinity)
# Set-up: species or system Retina
# How it was run: as §1
row,Structure (SMILES),Ki [µM]
1,CCCN1CCCC(C2CCCCC2C)C1 (centres undefined),43.2
2,CCCN1CCCC(C2CCCCC2)C1 (centres undefined),24.9
3,CCCN1CCCC(c2ccc(C)cc2)C1 (centres undefined),35.4
4,CCCN1CCCC(c2cccc(C)c2)C1 (centres undefined),15.9
5,CCCN1CCCC(c2ccccc2)C1 (centres undefined),43.7
6,CCCN1CCCC(C2CCC(C)CC2)C1 (centres undefined),64
7,CCCN1CCCC(C2CCCC(C)C2)C1 (centres undefined),27
8,CCCN1CCCC(c2ccccc2C)C1 (centres undefined),26.7
9,CCCN1CCCC(c2ccc(C)c(C)c2)C1 (centres undefined),7.6
10,"Cc1cccc(C(=O)NCN2CCN(c3ccccc3C#N)CC2)c1 [PD-168,077]",6.3
